Values after ≈ are worked out from the molar mass of the structure shown. Residues, ends and D or L forms follow the SMILES beside them.
Columns and labels:
Micrococcus luteus = assay: Antibacterial activity against Micrococcus luteus ATCC 9341 by microdilution method; type: functional
Method in brief: (§1)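 Modified microdilution method. For the resin conjugates, the amount added to the medium volume was based on the total peptide quantity bound to the resin, as calculated by Fmoc titration.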

Escherichia coli = assay: Antibacterial activity against Escherichia coli ATCC 25922 by microdilution method; type: functional; method in brief: as §1
[1] = Cytotoxicity against human erythrocytes assessed as hemolysis; type: cell-based; conditions: erythrocyte
Pseudomonas aeruginosa = assay: Antibacterial activity against Pseudomonas aeruginosa ATCC 9027 by microdilution method; type: functional; method in brief: as §1
Staphylococcus aureus = assay: Antibacterial activity against Staphylococcus aureus ATCC 6538 by microdilution method; type: functional; method in brief: as §1

SMILES	MIC (Micrococcus luteus) [µg/mL]	MIC (Escherichia coli) [µg/mL]	Activity [1]	MIC (Pseudomonas aeruginosa) [µg/mL]	MIC (Staphylococcus aureus) [µg/mL]
CC(C)[C@H](NC(=O)[C@H](CCCCN)NC(=O)[C@@H](NC(=O)[C@H](CCCCN)NC(=O)[C@H](Cc1ccccc1)NC(=O)[C@H](CCCCN)NC(=O)[C@@H](NC(=O)[C@H](CCCCN)NC(=O)[C@@H](N)Cc1ccccc1)C(C)C)C(C)C)C(=O)N[C@@H](CCCCN)C(N)=O (H-FKVKFKVKVK-NH2)	3.12 (≈ 2.5 µM)	3.12 (≈ 2.5 µM)	Not Active	6.25 (≈ 5 µM)	1.56 (≈ 1.25 µM)
CC(C)[C@H](NC(=O)[C@H](CCCCN)NC(=O)[C@H](CCCCN)NC(=O)[C@H](CCCCN)NC(=O)[C@H](CCCCN)NC(=O)[C@H](CCCCN)NC(=O)[C@@H](NC(=O)[C@@H](NC(=O)[C@@H](N)Cc1ccccc1)C(C)C)C(C)C)C(=O)N[C@@H](Cc1ccccc1)C(N)=O (H-FVVKKKKKVF-NH2)	> 400	> 400		> 400	> 400
CC[C@H](C)[C@H](NC(=O)CN)C(=O)NCC(=O)N[C@@H](CCCCN)C(=O)N[C@@H](Cc1ccccc1)C(=O)N[C@@H](CC(C)C)C(=O)N[C@@H](Cc1c[nH]cn1)C(=O)N[C@@H](CO)C(=O)N[C@@H](C)C(=O)N[C@@H](CCCCN)C(=O)N[C@@H](CCCCN)C(=O)N[C@@H](Cc1ccccc1)C(=O)NCC(=O)N[C@@H](CCCCN)C(=O)N[C@@H](C)C(=O)N[C@@H](Cc1ccccc1)C(=O)N[C@H](C(=O)NCC(=O)N[C@@H](CCC(=O)O)C(=O)N[C@H](C(=O)N[C@@H](CCSC)C(=O)N[C@@H](CC(N)=O)C(=O)N[C@@H](CO)C(=O)O)[C@@H](C)CC)C(C)C [MAGAININ 2] (H-GIGKFLHSAKKFGKAFVGEIMNS-OH)	50 (≈ 20.3 µM)	50 (≈ 20.3 µM)		25 (≈ 10.1 µM)	50 (≈ 20.3 µM)

From ChEMBL document CHEMBL1140458, “Design and synthesis of novel antibacterial peptide-resin conjugates” (Bioorg Med Chem Lett, 2007)
